Data published in ChEMBL document CHEMBL5705886, “GSK1070916, a potent Aurora B/C kinase inhibitor with broad antitumor activity in tissue culture cells and human tumor xenograft models” (Mol Cancer Ther, 2009).
The source made the active and inactive calls. No cut-off for these calls is given here.

Key:
[1] = molecular target: Aurora kinase B/Inner centromere protein (Homo sapiens, UniProt Q96GD4); assay: Binding affinity to AurB/INCENP (unknown origin) assessed as inhibition constant; assay type: protein-complex assay
OCI-AML2 = assay: Antiproliferative activity against human OCI-AML2 cells assessed as inhibition of cell viability measured for 6 to 7 days by cell titer glo assay; assay type: functional, cell-based
Outline: (§1)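 Cells seeded in recommended growth medium, held overnight at 37°C in 5% CO2, then exposed to serial dilutions of inhibitor for 6–7 d. A time-zero plate was read with CellTiter-Glo at dosing. Luminescent viability read at the end. No-cell wells subtracted as background, data expressed as percent of DMSO control.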

SU-DHL-6 = assay: Antiproliferative activity against human SU-DHL-6 cells assessed as inhibition of cell viability measured for 6 to 7 days by cell titer glo assay; assay type: functional, cell-based; outline: as §1
[2] = Antiproliferative activity against human SKW-3 cells assessed as inhibition of cell viability measured for 6 to 7 days by cell titer glo assay; assay type: functional, cell-based; settings: SKW3; outline: as §1
SU-DHL10 = assay: Antiproliferative activity against human SU-DHL-10 cells assessed as inhibition of cell viability measured for 6 to 7 days by cell titer glo assay; assay type: functional, cell-based; outline: as §1
U-937 = assay: Antiproliferative activity against human U-937 cells assessed as inhibition of cell viability measured for 6 to 7 days by cell titer glo assay; assay type: functional, cell-based
COLO 205 = assay: Antitumor activity in human COLO 205 cells xenografted in nude mouse assessed as reduction in tumor growth at 25 to 100 mg/kg, ip administered once daily for 5 consecutive days with 2 days off scheduled for 2 cycles measured upto 60 days; settings: dose 25-100 mg/kg, time 60.0 day
[3] = Toxicity in SCID nude mouse xenografted with human NCI-H460 cells assessed as body weight loss at 25 to 100 mg/kg, ip administered once daily for 5 consecutive days with 2 days off scheduled for 3 cycles measured upto 60 days relative to control; assay type: organism-based; settings: in vivo, 1440 h, dose 25-100 mg/kg, time < 60 day
DG-75 = assay: Antiproliferative activity against human DG-75 cells assessed as inhibition of cell viability measured for 6 to 7 days by cell titer glo assay; assay type: functional, cell-based
Outline: (§2)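 Tumor lines plated in recommended growth media, overnight at 37°C, 5% CO2, then given serial dilutions; a T=0 plate read with CellTiter-Glo at dosing. After 6–7 d of exposure, viability read by CellTiter-Glo luminescence. No-cell wells subtracted, data expressed as % of DMSO control.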

NALM-6 = assay: Antiproliferative activity against human NALM-6 cells assessed as inhibition of cell viability measured for 6 to 7 days by cell titer glo assay; assay type: functional, cell-based
Outline: (§3)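 Cells seeded in recommended growth medium, incubated overnight at 37°C in 5% CO2, then exposed to serial dilutions of inhibitor for 6–7 d. A parallel plate was read with CellTiter-Glo at compound addition as a T=0 value. The luminescent viability readout had no-cell background subtracted and was expressed as % of DMSO control.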

CCRF-SB = assay: Antiproliferative activity against human CCRF-SB cells assessed as inhibition of cell viability measured for 6 to 7 days by cell titer glo assay; assay type: functional, cell-based; outline: as §2
CESS = assay: Antiproliferative activity against human CESS cells assessed as inhibition of cell viability measured for 6 to 7 days by cell titer glo assay; assay type: functional, cell-based; outline: as §2
[4] = Antiproliferative activity against human HS-Sultan cells assessed as inhibition of cell viability measured for 6 to 7 days by cell titer glo assay; assay type: functional, cell-based; outline: as §3
[5] = Antiproliferative activity against human CEM/C1 cells assessed as inhibition of cell viability measured for 6 to 7 days by cell titer glo assay; assay type: functional, cell-based; outline: as §2
[6] = Antiproliferative activity against human MEC-1 cells assessed as inhibition of cell viability measured for 6 to 7 days by cell titer glo assay; assay type: functional, cell-based; settings: MEC1; outline: as §3
[7] = Antiproliferative activity against human PLB-985 cells assessed as inhibition of cell viability measured for 6 to 7 days by cell titer glo assay; assay type: functional, cell-based; outline: as §1
MHH-PREB-1 = assay: Antiproliferative activity against human MHH-PREB-1 cells assessed as inhibition of cell viability measured for 6 to 7 days by cell titer glo assay; assay type: functional, cell-based; outline: as §3
KU812 cell line = assay: Antiproliferative activity against human KU812 cell line assessed as inhibition of cell viability measured for 6 to 7 days by cell titer glo assay; assay type: functional, cell-based; outline: as §3
Pfeiffer = assay: Antiproliferative activity against human Pfeiffer cells assessed as inhibition of cell viability measured for 6 to 7 days by cell titer glo assay; assay type: functional, cell-based; outline: as §1
NCI-H358 = assay: Antiproliferative activity against human NCI-H358 cells assessed as inhibition of cell viability measured for 6 to 7 days by cell titer glo assay; assay type: functional, cell-based; outline: as §3
KG-1 = assay: Antiproliferative activity against human KG-1 cells assessed as inhibition of cell viability measured for 6 to 7 days by cell titer glo assay; assay type: functional, cell-based; outline: as §3
J-RT3-T3-5 = assay: Antiproliferative activity against human J-RT3-T3-5 cells assessed as inhibition of cell viability measured for 6 to 7 days by cell titer glo assay; assay type: functional, cell-based; outline: as §3
[8] = Antiproliferative activity against HUVEC cells assessed as reduction in cell viability measured after 6 days by cell titer glo assay; assay type: toxicity, cell-based; settings: human
Outline: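 HUVECs (primary) in EGM-2 with 2% FBS and supplements, assayed in cycling and nonproliferating states. Cycling: 500 cells/well seeded 1 d before dosing. Nonproliferating: 35,000 cells in half-area wells seeded 4 d ahead, fresh media next day and media changed 1 d before dosing. 2-fold dilutions 20000 to 0.15 nmol/L, 6 d at 37°C, 5% CO2. CellTiter-Glo 30 min, background-subtracted, % of DMSO control.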

NC-37 = assay: Antiproliferative activity against human NC-37 cells assessed as inhibition of cell viability measured for 6 to 7 days by cell titer glo assay; assay type: functional, cell-based; outline: as §3
A549 = assay: Effect on cell cycle distribution in human A549 cells assessed as decrease in 2N DNA content incubated for 24 to 72 hrs by flow cytometry based analysis; assay type: functional; settings: dose 2-5000 nM, time 24-72 hrs
RPMI-6666 = assay: Antiproliferative activity against human RPMI-6666 cells assessed as inhibition of cell viability measured for 6 to 7 days by cell titer glo assay; assay type: functional, cell-based; outline: as §1
EB-3 = assay: Antiproliferative activity against human EB-3 cells assessed as inhibition of cell viability measured for 6 to 7 days by cell titer glo assay; assay type: functional, cell-based; outline: as §2
DU-145 = assay: Antiproliferative activity against human DU-145 cells assessed as inhibition of cell viability measured for 6 to 7 days by cell titer glo assay; assay type: functional, cell-based
Outline: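 Cells plated in recommended growth medium, held overnight at 37°C in 5% CO2, then given serial dilutions of inhibitor; a T=0 set read with CellTiter-Glo at dosing. Luminescent viability read after 6–7 d exposure.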

HL-60 = assay: Antitumor activity in human HL-60 cells xenografted in SCID mouse assessed as median survival time at 25 mg/kg, ip administered once daily for 5 consecutive days with 2 days off scheduled for 2 cycles measured upto 120 days; assay type: functional; settings: time <= 120 day
CTV-1 = assay: Antiproliferative activity against human CTV-1 cells assessed as inhibition of cell viability measured for 6 to 7 days by cell titer glo assay; assay type: functional, cell-based; outline: as §2
[9] = Toxicity in SCID nude mouse xenografted with human K562 cells assessed as body weight loss at 100 mg/kg, ip administered once daily for 5 consecutive days with 2 days off scheduled for 3 cycles measured upto 60 days; assay type: organism-based; settings: in vivo, 1440 h, time < 60 day

Aurora kinase B/Inner centromere protein, sequence (Q96GD4 whole entry): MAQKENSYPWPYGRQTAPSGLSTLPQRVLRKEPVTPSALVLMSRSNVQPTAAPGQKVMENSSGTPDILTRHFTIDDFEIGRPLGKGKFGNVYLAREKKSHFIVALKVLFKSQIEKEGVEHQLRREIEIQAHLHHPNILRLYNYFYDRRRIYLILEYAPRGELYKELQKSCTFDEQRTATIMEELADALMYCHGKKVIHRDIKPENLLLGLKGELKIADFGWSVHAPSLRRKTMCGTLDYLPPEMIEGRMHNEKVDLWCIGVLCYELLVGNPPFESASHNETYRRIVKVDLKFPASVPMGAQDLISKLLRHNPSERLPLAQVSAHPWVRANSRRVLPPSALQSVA
Aurora kinase B/Inner centromere protein, sequence (Q9NQS7 whole entry, further chain): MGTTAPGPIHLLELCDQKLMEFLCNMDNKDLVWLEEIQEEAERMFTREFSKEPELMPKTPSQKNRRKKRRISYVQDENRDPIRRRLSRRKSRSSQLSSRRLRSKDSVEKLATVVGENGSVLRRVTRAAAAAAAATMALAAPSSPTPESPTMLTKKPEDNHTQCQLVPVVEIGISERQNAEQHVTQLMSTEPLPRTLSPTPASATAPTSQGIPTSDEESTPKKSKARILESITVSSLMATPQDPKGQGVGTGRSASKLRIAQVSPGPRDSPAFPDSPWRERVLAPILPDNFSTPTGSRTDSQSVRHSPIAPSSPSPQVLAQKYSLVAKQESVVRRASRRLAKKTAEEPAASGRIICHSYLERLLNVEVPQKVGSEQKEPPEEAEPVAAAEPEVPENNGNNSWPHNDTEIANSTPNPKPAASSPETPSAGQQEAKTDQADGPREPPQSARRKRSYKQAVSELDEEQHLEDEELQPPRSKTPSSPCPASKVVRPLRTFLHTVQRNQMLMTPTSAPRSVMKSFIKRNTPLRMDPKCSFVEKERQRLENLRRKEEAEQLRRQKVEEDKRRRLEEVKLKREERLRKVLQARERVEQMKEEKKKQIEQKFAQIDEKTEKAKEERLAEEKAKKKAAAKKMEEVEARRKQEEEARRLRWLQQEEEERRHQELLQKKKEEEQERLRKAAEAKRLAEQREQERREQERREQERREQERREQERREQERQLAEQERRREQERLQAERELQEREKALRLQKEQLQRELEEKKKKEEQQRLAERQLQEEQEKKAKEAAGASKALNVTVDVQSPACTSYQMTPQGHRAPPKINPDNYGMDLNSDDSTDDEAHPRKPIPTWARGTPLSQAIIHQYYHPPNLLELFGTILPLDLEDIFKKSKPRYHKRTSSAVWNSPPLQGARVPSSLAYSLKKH

CCn1cc(-c2ccnc3[nH]c(-c4cccc(CN(C)C)c4)cc23)c(-c2ccc(NC(=O)N(C)C)cc2)n1 [GSK-1070916]
Ki [1]: 0.39 nM | EC50 (OCI-AML2): 4 nM | EC50 (SU-DHL-6): 6 nM | EC50 [2]: 5 nM | EC50 (SU-DHL10): 15 nM | EC50 (U-937): 5 nM | Activity (COLO 205): inactive | Activity [3]: < 15% | EC50 (DG-75): 18 nM | EC50 (NALM-6): 2 nM | EC50 (CCRF-SB): 2 nM | EC50 (CESS): 5 nM | EC50 [4]: 14 nM | EC50 [5]: 6 nM | EC50 [6]: 10 nM | EC50 [7]: 1 nM | EC50 (MHH-PREB-1): 4 nM | EC50 (KU812 cell line): 8 nM | EC50 (Pfeiffer): 4 nM | EC50 (NCI-H358): 4 nM | EC50 (KG-1): 32 nM | EC50 (J-RT3-T3-5): 9 nM | EC50 at 6 days [8]: 3900 nM | EC50 (NC-37): 7 nM | Activity (A549): Active | EC50 (RPMI-6666): 10 nM | EC50 (EB-3): 7 nM | EC50 (DU-145): 15 nM | MST (HL-60): 57 days | EC50 (CTV-1): 4 nM | Activity [9]: Toxic
